According to ChEMBL document CHEMBL1137008, “Cancer preventive agents 9. Betulinic acid derivatives as potent cancer chemopreventive agents” (Bioorg Med Chem Lett, 2009):

Experiments:
[1] = Cytotoxicity against human Raji cells assessed as cell viability at 1000 molar ratio after 48 hrs by trypan blue staining method; format: cell-based; conditions: read-out: Activity
Method in brief: (§1)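 Raji cells (EBV genome-carrying, Burkitt's lymphoma) grown in RPMI-1640 with 10% FBS; incubated 48 h at 37 °C with 4 mM n-butyric acid, 32 pM TPA and test compound in DMSO at stated compound/TPA molar ratio; viability determined by Trypan blue staining.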

[2] = test system: Raji; test: Inhibition of TPA-induced EBV-early antigen activation in human Raji cells assessed as EA induction at 500 molar ratio after 48 hrs relative to TPA; format: cell-based; set-up: scale not given: the % may be the effect or the level left; conditions: human gammaherpesvirus 4
Method in brief: (§2)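 Raji cells (virus non-producer, spontaneous EA activation <0.1%) incubated 48 h at 37 °C with 4 mM n-butyric acid plus 32 pM TPA and compound in DMSO; smears stained by indirect immunofluorescence with NPC patient EBV-EA-positive serum, ≥500 cells counted; EA-positive cells expressed relative to butyrate+TPA control (100%); triplicates; IC50 as mol ratio to 32 pmol TPA.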

[3] = test system: Raji; test: Inhibition of TPA-induced EBV-early antigen activation in human Raji cells assessed as EA induction at 10 molar ratio after 48 hrs relative to TPA; format: cell-based; set-up: scale not given: the % may be the effect or the level left; conditions: human gammaherpesvirus 4; method in brief: as §2
[4] = Inhibition of TPA-induced EBV-early antigen activation in human Raji cells assessed as EA induction after 48 hrs relative to TPA; format: cell-based, human gammaherpesvirus 4; method in brief: as §2
[5] = Cytotoxicity against human Raji cells assessed as cell viability at 100 molar ratio after 48 hrs by trypan blue staining method; format: cell-based; conditions: read-out: Activity; method in brief: as §1
[6] = test system: Raji; test: Inhibition of TPA-induced EBV-early antigen activation in human Raji cells assessed as EA induction at 1000 molar ratio after 48 hrs relative to TPA; format: cell-based; set-up: scale not given: the % may be the effect or the level left; conditions: human gammaherpesvirus 4; method in brief: as §2
[7] = Cytotoxicity against human Raji cells assessed as cell viability at 10 molar ratio after 48 hrs by trypan blue staining method; format: cell-based; conditions: read-out: Activity; method in brief: as §1
[8] = test system: Raji; test: Inhibition of TPA-induced EBV-early antigen activation in human Raji cells assessed as EA induction at 100 molar ratio after 48 hrs relative to TPA; format: cell-based; set-up: scale not given: the % may be the effect or the level left; conditions: human gammaherpesvirus 4; method in brief: as §2
[9] = Cytotoxicity against human Raji cells assessed as cell viability at 500 molar ratio after 48 hrs by trypan blue staining method; format: cell-based; conditions: read-out: Activity; method in brief: as §1

| Structure (SMILES) | viability at 48 h, 1000 molar ratio [1] | Activity [2] | Activity [3] | IC50 [4] | viability at 48 h, 100 molar ratio [5] | Activity [6] | viability at 48 h, 10 molar ratio [7] | Activity [8] | viability at 48 h, 500 molar ratio [9] |
| --- | --- | --- | --- | --- | --- | --- | --- | --- | --- |
| C=C(C)[C@@H]1CC[C@]2(C(=O)O)CC[C@]3(C)[C@H](CC[C@@H]4[C@@]5(C)CC[C@H](OC(=O)CCC/C=C\C/C=C\C/C=C\C/C=C\CCCCC)C(C)(C)[C@@H]5CC[C@]43C)[C@@H]12 | 60% | 46.1% | 100% | 482 molar ratio | > 80% | 12.3% | > 80% | 79% | > 80% |
| C=C(C)[C@@H]1CC[C@]2(C(=O)O)CC[C@]3(C)[C@H](CC[C@@H]4[C@@]5(C)CC[C@H](OC(=O)C=C(C)C)C(C)(C)[C@@H]5CC[C@]43C)[C@@H]12 | 70% | 23.5% | 88.7% | 285 molar ratio | > 80% | 0% | > 80% | 62.5% | > 80% |
| C=C(C)[C@@H]1CC[C@]2(C(=O)O)CC[C@]3(C)[C@H](CC[C@@H]4[C@@]5(C)[C@@H](C(=O)O)[C@H](O)C(C)(C)[C@@H]5CC[C@]43C)[C@@H]12 [CEANOTHIC ACID] | 60% | 35.7% | 100% | 400 molar ratio | > 80% | 8.5% | > 80% | 72.1% | > 80% |
| C=C(C)[C@@H]1CC[C@]2(C(=O)O)CC[C@]3(C)[C@H](CC[C@@H]4[C@@]5(C)CC[C@H](OC(=O)CC(C)(C)C(=O)O)C(C)(C)[C@@H]5CC[C@]43C)[C@@H]12 [BEVIRIMAT] | 60% | 36.1% | – | 396 molar ratio | > 80% | 6.1% | > 80% | 74.2% | > 80% |
| C=C(C)[C@@H]1CC[C@]2(C(=O)O)CC[C@]3(C)[C@H](CC[C@@H]4[C@@]5(C)CC[C@H](O)C(C)(C)[C@@H]5CC[C@]43C)[C@@H]12 [BETULINIC ACID] | 60% | 37.2% | 100% | 403 molar ratio | > 80% | 7.9% | > 80% | 75.1% | > 80% |
| C=C(C)[C@@H]1CC[C@]2(C(=O)O)CC[C@]3(C)[C@H](CC[C@@H]4[C@@]5(C)CC[C@H](OC(=O)CC/C=C\C/C=C\C/C=C\C/C=C\C/C=C\C/C=C\CC)C(C)(C)[C@@H]5CC[C@]43C)[C@@H]12 | 60% | 53.8% | 100% | 546 molar ratio | > 80% | 17% | > 80% | 83.2% | > 80% |
| C=C(C)[C@@H]1CC[C@]2(C(=O)O)CC[C@]3(C)[C@H](CC[C@@H]4[C@@]5(C)CC[C@H](OC(=O)CCCCCCC/C=C\C/C=C\CCCCC)C(C)(C)[C@@H]5CC[C@]43C)[C@@H]12 | 60% | 37.9% | 94.8% | 390 molar ratio | > 80% | 7.3% | > 80% | 75.9% | > 80% |
| C=C(C)[C@@H]1CC[C@]2(C(=O)O)CC[C@]3(C)[C@H](CC[C@@H]4[C@@]5(C)CC[C@H](OC(=O)/C=C/C)C(C)(C)[C@@H]5CC[C@]43C)[C@@H]12 | 70% | 26.2% | 91.6% | 299 molar ratio | > 80% | 0% | > 80% | 66.7% | > 80% |
| C=C(C)[C@@H]1CC[C@]2(C(=O)O)CC[C@]3(C)[C@H](CC[C@@H]4[C@@]5(C)C[C@H](OC(=O)CC(C)(C)C(=O)O)C(C)(C)[C@@H]5CC[C@]43C)[C@@H]12 | 60% | 35.6% | 95.3% | 352 molar ratio | > 80% | 5.7% | > 80% | 73.1% | > 80% |
